STEP inh: blocks human striatal-enriched tyrosine phosphatase; inhibition, % at 20 µM; P54829; recombinant STEP, OMFP fluorogenic substrate, fluorescence; 360,000 tested, 0.25% active; AID 588621;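 active means inhibition at 20 µM, scaled per plate between control wells, above about 37%, limit read from the data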;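 further: 0% = DMSO with enzyme and substrate and 100% = substrate only without enzyme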
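Material: STEP (striatal-enriched tyrosine phosphatase) enzyme, cell-free | Medium: 50 mM Bis-Tris pH 6.0 with 2.5 mM DTT and 0.005% Tween 20 | Read-out: Percent inhibition scaled to no-enzyme and uninhibited-enzyme controls, plate-pattern corrected | Signal: Fluorescence read at 480 nm ex / 540 nm em | Times: 20 min reaction, room temperature, in the dark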
DNMT1 inh: inhibitors of human DNMT1; 360,000 tested, 0.83% active; inhibition (reported as % activation of signal), % at 10 µM; P26358; AID 588458; DNMT1 molecular beacon, Hinp1I cleavage, fluorescence; in the data active means inhibition above about 50%
NadD block: NadD (S. aureus) enzyme inhibition; purified NadD enzyme, colorimetric absorbance read-out; 360,000 tested, 0.78% active; inhibition, % at 20 µM; in the data active means inhibition above about 26%
LMPTP inh: blocks human LMPTP phosphatase. P24666. 360,000 tested, 0.22% active. inhibition, % at 20 µM. recombinant LMPTP-A, OMFP fluorogenic substrate, fluorescence intensity;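 active means compounds that cut the enzyme signal by at least half of the control window in the single-dose screen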;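 further: plate controls were DMSO wells with enzyme plus substrate for no effect and substrate without enzyme for full effect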
Target sequence (P24666 whole entry, looked up): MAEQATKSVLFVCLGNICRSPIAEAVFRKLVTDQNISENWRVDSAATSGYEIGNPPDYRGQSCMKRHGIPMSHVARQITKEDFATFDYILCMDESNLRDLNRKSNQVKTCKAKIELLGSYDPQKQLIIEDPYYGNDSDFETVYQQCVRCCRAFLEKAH
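Test system – LMPTP-A phosphatase enzyme · Quantity – 0.625 nM LMPTP-A final · Reagent – OMFP substrate, 400 µM final · Dosing – one test concentration per compound, 20 µM, with 3% DMSO overall · Timing – 50 min enzyme reaction at room temperature, protected from light · Detection – fluorescence intensity · Controls – substrate-only low control, DMSO enzyme-plus-substrate high control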
Scp1 inh: Scp-1 (human) phosphatase inhibition. Q9GZU7. AID 493091. 340,000 tested, 0.88% active. inhibition, % at 20 µM. Recombinant Scp1, phosphopeptide, malachite green phosphate absorbance;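 active means inhibition above about 50% at 20 µM, limit read from the data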;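 further: plate controls were DMSO wells with enzyme for no effect and wells lacking enzyme for full effect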
Target sequence (Q9GZU7 76-261 limits assumed): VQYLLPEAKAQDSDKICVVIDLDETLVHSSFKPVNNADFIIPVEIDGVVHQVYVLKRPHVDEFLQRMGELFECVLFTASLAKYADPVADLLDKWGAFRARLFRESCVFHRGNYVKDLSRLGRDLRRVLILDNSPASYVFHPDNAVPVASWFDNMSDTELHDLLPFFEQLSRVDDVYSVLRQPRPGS
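Test system: SCP-1 catalytic domain; Buffer or medium: Acidic Tris acetate buffer with magnesium and detergent; Also added: Phosphorylated 17-residue peptide substrate; Compound: single 20 µM dose, 1% DMSO; Schedule: enzyme reaction 45 min at room temperature, colour 5 min, stabilisation 30 min; Signal: Phosphate-binding colour reagent, absorbance read at 630 nm.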
SUMO1 PPI mod: alters human SUMO1 binding to SIM partners; SUMO1 binding to a labelled peptide, TR-FRET, 1 h; 360,000 tested, 0.33% active; P63165; inhibition, % at 20 µM; in the data active means inhibition above about 37%
Target sequence (P63165 whole entry, looked up): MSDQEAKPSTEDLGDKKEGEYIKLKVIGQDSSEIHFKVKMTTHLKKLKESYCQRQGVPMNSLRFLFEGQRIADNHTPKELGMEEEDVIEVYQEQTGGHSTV
Active calls of the source: *; nt = no result given. In the library only some 2.4% were active in any assay of this set; here they are far more common.

SMILES	STEP inh	DNMT1 inh	NadD block	LMPTP inh	Scp1 inh	SUMO1 PPI mod
O=S(=O)(/C=C/C=C/S(=O)(=O)c1ccccc1)c1ccccc1	0.9	14.4	2.6	0.2	-0.3	40.5*
O=C(CSC(=S)N1CCOCC1)Nc1nc(-c2ccccc2)c(-c2ccccc2)o1	0.1	-16.7	15.0	2.8	-5.2	2.9
COc1ccc(N2CC(C(=O)OCC(=O)c3cccc(OC)c3)CC2=O)cc1 (centres undefined)	-1.3	0.1	-1.6	-0.3	-6.6	-3.4
Cc1cc2cc3c(cc2nc1SCC(=O)N1c2ccccc2CC1C)OCO3 (centres undefined)	7.0	-5.7	16.2	3.4	5.4	-4.2
Cn1c(=O)c2c(n(C)c1=O)=NC1(CCCCC1)N=2	-1.7	0.8	1.0	-1.7	-2.2	-9.4
Cc1ccc(N2C(=O)/C(=C/c3cccnc3)SC2=S)cc1	-0.3	-3.0	-4.3	-1.5	2.9	-9.5
CC1=NN(c2ccccc2)C(=O)/C1=C/C=C/C=C/N(C)C	17.4	-1.2	5.6	32.5	-4.9	-121.8
CCOC(=O)c1ccc2c(c1)nc(-c1ccc(F)cc1)c1nccn12	-0.6	17.7	-2.5	-1.0	-0.8	47.8*
COc1ccccc1NC(=O)c1cccc(S(=O)(=O)N2CCOCC2)c1	-0.1	-3.1	4.5	0.2	-7.0	-3.4
COc1ccc(-c2cc(C(=O)Nc3ccc(S(=O)(=O)Nc4ncccn4)cc3)c3ccccc3n2)cc1	-0.7	-1.0	21.6	3.7	5.8	-3.8
O=S(=O)(O)c1cc(Cl)cc(N=Nc2ccc(O)cc2O)c1O	3.2	68.4*	9.3	50.0*	73.1*	-13.9
CC(C)CC(NC(=O)c1ccccc1NC(=O)c1ccccc1)C(=O)O (centres undefined)	0.1	0.0	3.6	-2.2	-3.4	2.2
CC(=O)c1c(C)[nH]c(C(=O)OC(C)C(=O)Nc2ccc(C)c(S(=O)(=O)N3CCOCC3)c2)c1C (centres undefined)	-3.4	-8.0	-0.2	-0.5	-6.5	2.1
C=C1c2cccc(O)c2C(=O)C2C(=O)[C@]3(O)C(=O)C(C(N)=O)C(=O)[C@@H](N(C)C)[C@@H]3[C@@H](O)[C@H]12 (some centres undefined)	53.1*	94.3*	9.9	81.3*	60.0*	72.7*
O=C(CN1CCOCC1)N1CCN(c2ccc([N+](=O)[O-])cc2)CC1	0.6	0.5	0.6	1.0	-10.7	-25.3
O=C1NN(c2ccc(Cl)c(Cl)c2)C(=O)/C1=C/c1ccc(-c2ccccc2C(=O)O)o1	20.3	59.7*	6.6	8.2	49.4	29.6
COCC(C)OC(=O)c1c(N)n(CC(C)C)c2nc3ccccc3nc12 (centres undefined)	3.4	60.0*	2.2	19.6	4.6	41.3*
CCOC(=O)c1c(C)nc2c(c1-c1ccc(OC)cc1)C(=O)CC(C)(C)C2	0.8	3.1	4.1	-1.6	-2.2	0.7
COc1ccc(/C=C/C(=O)c2ccc3ccccc3c2O)cc1CN1CCOCC1	1.8	-9.2	-6.4	0.7	-3.7	-3.8
CN(C)c1ccc(/C=C/c2ccc3c4ccccc4ccc3[n+]2-c2ccccc2)cc1	16.3	39.7	16.0	98.0*	6.3	37.1
CCCCCCCCCCCCCCCCCCNc1ccn(C2OC(COP(=O)(O)OCC3OC(n4cc(F)c(=O)[nH]c4=O)CC3O)C(O)C2O)c(=O)n1 (centres undefined)	1.3	79.8*	-4.5	3.2	21.2	20.3
O=S(c1ccc2ccccc2c1)c1cnns1 (centres undefined)	3.3	3.3	-3.3	0.0	-6.0	-4.6
NS(=O)(=O)c1ccc2c(c1)C1C=CCC1C(C1CC=CCC1)N2 (centres undefined)	-0.5	-34.4	38.6*	0.7	-1.1	1.7
O=C(O)c1ccc(N2C(=O)/C(=C/c3ccc(-c4ccc([N+](=O)[O-])cc4)o3)C=C2c2ccccc2)cc1	87.4*	80.9*	55.9*	79.1*	66.4*	102.6*
CN(C)c1ccc(/C=C/c2ccc3ccccc3[n+]2C)cc1	13.1	0.8	15.8	45.7	66.0*	-38.4
SMILES	STEP inh	DNMT1 inh	NadD block	LMPTP inh	Scp1 inh	SUMO1 PPI mod
CCOC(=O)N1CCN(c2c(NCCOC)c(=O)c2=O)CC1	-2.8	4.0	1.4	-0.7	3.5	-1.3
Cc1c2cc(O)c(=O)cc-2oc2cc(O)c(O)cc12	-54.1	185.6*	52.4*	80.0*	71.4*	22.5
CCC(CC)C(=O)c1c[nH]c(C(=O)NCc2ccccn2)c1	-0.7	2.3	4.2	-0.4	-0.4	3.8
O=S(=O)(NCC1COc2ccccc2O1)c1ccccc1F (centres undefined)	-1.1	4.0	-6.9	-0.7	-7.5	0.4
Cc1cccc2cc(-c3nc4ccc(C(=O)O)cc4[nH]3)c(=O)oc12	18.0	-0.1	-2.1	3.6	58.5*	-4.3
CC(C)NC(=O)c1sc(=S)n2c1[nH]c(=O)c1ccc(C(=O)NCCc3ccc(Cl)cc3)cc12	40.0*	-24.3	23.3	33.7	-6.8	26.5
CN(C)CCCN1C(=O)c2cccc3c([N+](=O)[O-])ccc(c23)C1=O	-2.8	68.6*	-0.6	0.9	-2.3	-26.7
CCOC(=O)C1=C(COc2ccccc2)NC(=O)NC1c1ccc(Cl)cc1 (centres undefined)	-2.8	4.0	-4.4	-1.1	49.7	68.7*
O=C(O)c1ccc(-c2ccc(/C=c3/sc4nc5ccccc5n4c3=O)o2)cc1Cl	89.6*	105.9*	18.5	14.4	97.8*	38.9*
O=C(Nc1ccc(NC(=S)NC(=O)c2cccs2)cc1)c1ccccc1	1.4	-4.8	1.3	-2.1	-19.4	-0.3
COc1ccc(N2CSC3=C(C#N)C(c4cccc(OC)c4OC)CC(=O)N3C2)cc1 (centres undefined)	1.2	-11.6	11.8	5.5	51.7*	-7.7
O=C(O)CSc1cccnc1Sc1ccc(Cl)cc1	1.2	-2.6	-3.8	-0.8	-10.7	3.6
CCn1cc(CN2CCC(C(=O)Nc3ccc(Oc4ccccc4F)cc3)CC2)c(C)n1	0.3	1.5	-6.7	-0.4	-2.4	-2.4
N=c1ncn(CC(O)CO)c2nc(N3CCOCC3)[nH]c12 (centres undefined)	-1.0	2.4	-5.0	6.4	-6.2	-2.6
O=C1C(=Cc2ccco2)CCC1=Cc1ccco1	97.2*	34.4	21.2	64.3*	80.1*	121.2*
